The structures appear in SMILES notation. pKi: −log10 of the molar value.

For orientation: pKi means −log10 of the Ki, conventionally taken in molar units. A lower pKi goes with a large Ki.

For assay [1], the target named is Neuronal acetylcholine receptor; alpha4/beta2 (Rattus norvegicus, UniProt P09483+P12390). In words: Displacement of [3H]epibatidine from alpha-4-beta-2 nAChR in rat cerebral cortex. Format: tissue-based. On the technique in general: Loss of bound radioactivity is the signal in a displacement assay; it reports binding, not function.
Neuronal acetylcholine receptor; alpha4/beta2, sequence (P09483 whole entry): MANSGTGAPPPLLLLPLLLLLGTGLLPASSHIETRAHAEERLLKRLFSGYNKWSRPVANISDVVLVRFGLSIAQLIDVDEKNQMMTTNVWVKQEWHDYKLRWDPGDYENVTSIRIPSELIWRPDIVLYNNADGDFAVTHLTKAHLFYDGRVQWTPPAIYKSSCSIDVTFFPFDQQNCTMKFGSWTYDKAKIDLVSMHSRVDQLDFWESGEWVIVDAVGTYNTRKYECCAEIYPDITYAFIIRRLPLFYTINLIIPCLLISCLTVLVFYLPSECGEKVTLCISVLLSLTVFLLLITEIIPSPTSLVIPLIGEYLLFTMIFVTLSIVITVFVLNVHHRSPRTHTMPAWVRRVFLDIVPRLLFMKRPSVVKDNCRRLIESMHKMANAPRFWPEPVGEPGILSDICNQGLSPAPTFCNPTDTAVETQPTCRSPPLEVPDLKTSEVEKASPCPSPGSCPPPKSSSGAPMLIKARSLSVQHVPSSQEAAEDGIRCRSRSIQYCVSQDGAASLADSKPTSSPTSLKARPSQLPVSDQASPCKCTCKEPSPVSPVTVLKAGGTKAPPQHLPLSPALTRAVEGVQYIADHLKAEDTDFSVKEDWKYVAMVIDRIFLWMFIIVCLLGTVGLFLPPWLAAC
Neuronal acetylcholine receptor; alpha4/beta2, sequence (P12390 whole entry): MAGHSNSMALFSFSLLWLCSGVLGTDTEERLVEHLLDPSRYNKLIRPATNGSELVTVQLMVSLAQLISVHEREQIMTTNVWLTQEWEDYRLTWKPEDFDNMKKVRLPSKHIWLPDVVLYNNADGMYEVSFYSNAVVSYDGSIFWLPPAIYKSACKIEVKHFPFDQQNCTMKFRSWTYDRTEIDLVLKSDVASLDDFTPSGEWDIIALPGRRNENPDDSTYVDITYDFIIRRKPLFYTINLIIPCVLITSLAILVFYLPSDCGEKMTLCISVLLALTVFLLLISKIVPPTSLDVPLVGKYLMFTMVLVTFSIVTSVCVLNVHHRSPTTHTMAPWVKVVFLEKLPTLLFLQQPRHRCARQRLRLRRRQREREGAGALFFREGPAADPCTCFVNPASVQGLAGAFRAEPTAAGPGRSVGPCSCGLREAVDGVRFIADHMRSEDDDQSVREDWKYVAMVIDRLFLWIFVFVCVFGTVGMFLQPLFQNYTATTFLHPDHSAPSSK
Assay [2] concerns Mus musculus. In words: Inhibition of nicotine-induced antinociception in sc dosed acute pain mouse model by tail flick method. Format: functional. A general note: In hot-plate and tail-flick tests a longer latency is read as antinociception.
For assay [3], the system named is Mus musculus. In words: Antinociceptive activity in acute pain mouse model at 10 mg/kg, sc by hot plate method. Format: functional. The conditions noted are these: route subcutaneous. Summed up: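 Mice were placed in a 10-cm glass cylinder on a hot plate held at 55.0 °C. Two control latencies, at least 10 min apart, were taken per mouse (normal 8–12 s). The endpoint was a jump or paw lick, and animals were tested 5 min after sc injection. Response was expressed as %MPE from test, control and maximum latencies. ED50 values are given with confidence limits, or as percent effect at a dose.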

For assay [4], the system named is Mus musculus. In words: Effect on rectal temperature in mouse at 500 […], sc. The assay is classed as functional. Particulars: route subcutaneous. Summed up: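 Rectal temperature was read with a thermistor probe inserted 24 mm, just before and at several times after sc saline or analog. The pre/post difference was calculated per mouse. Laboratory ambient temperature was 21–24 °C.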

Assay [5] deals with Mus musculus. In words: Inhibition of nicotine-induced antinociception in sc dosed acute pain mouse model by hot plate method. The assay is classed as functional.

In assay [1], `Cl.O=[N+]([O-])c1cccc(-c2cc(C3CC4CCC3N4)cnc2F)c1` (racemic) gave a pKi of 10.28. In addition, the AD50 with Mus musculus [2] was 0.0002 mg/kg; in the assay on Mus musculus [5], 0.13 mg/kg. Besides, the values for the Activity with Mus musculus [3] and in the assay on Mus musculus [4] were 20% and 5%, respectively.

Source of the values: ChEMBL document CHEMBL1143907, “Synthesis, nicotinic acetylcholine receptor binding, and pharmacological properties of 3'-(substituted phenyl)deschloroepibatidine analogs” (Bioorg Med Chem, 2008).
